High-throughput results: PubChem BioAssay, The Scripps Research Institute Molecular Screening Center
OX1R antag-1: blocks the human orexin 1 receptor | O43613 | CHO/OX1R cells, Fluo-8 calcium fluorescence, orexin A | inhibition, % at 5 µM | 0.43% of 330,000 active;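 active = inhibition above its plate's threshold, mean inhibition of all tested compounds on the plate plus 3 SD, cut at about 37% in these data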;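 note: 0% = orexin A challenge wells and 100% = SB-334867-A antagonist wells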
Target sequence (O43613 whole entry, looked up): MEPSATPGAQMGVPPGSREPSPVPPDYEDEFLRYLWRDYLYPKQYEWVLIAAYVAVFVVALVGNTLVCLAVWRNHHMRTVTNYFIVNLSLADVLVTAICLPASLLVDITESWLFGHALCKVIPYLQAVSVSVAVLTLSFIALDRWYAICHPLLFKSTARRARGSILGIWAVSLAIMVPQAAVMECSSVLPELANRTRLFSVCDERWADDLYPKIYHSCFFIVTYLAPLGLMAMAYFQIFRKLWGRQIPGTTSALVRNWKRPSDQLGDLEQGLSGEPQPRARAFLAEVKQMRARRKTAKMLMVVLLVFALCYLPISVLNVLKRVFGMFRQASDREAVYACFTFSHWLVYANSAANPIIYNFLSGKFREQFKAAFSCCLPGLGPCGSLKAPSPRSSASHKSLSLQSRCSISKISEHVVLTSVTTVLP
CHO-K1 Ca antag: M1 antagonist counterscreen hit in parental CHO-K1 cells | ATP-induced calcium, Fluo-8 fluorescence | inhibition, % at 3 µM | 0.6% of 360,000 active | AID 602250;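 active = inhibition above a per-plate cutoff, the plate's mean sample inhibition plus 3 SD, cut at about 24% in these data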;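 note: 0% = DMSO plus EC80 ATP and 100% = DMSO alone without ATP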
M1 ag parental: nonselective activator or artifact in parental CHO-K1 cells; Fluo-8 calcium fluorescence; scaled to maximal ATP response, vehicle zero; activation, % at 3 µM; 0.48% of 360,000 active; in the data active = activation above about 15%;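 note: untransfected CHO-K1 host cells lacking M1 receptor as counterscreen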
OX1R antag-2: blocks the human orexin 1 receptor | O43613 | OX1R-expressing cells, FRET antagonist read-out | inhibition, % at 6.6 µM | 1.8% of 330,000 active; in the data active = inhibition mostly above about 38%, no sharp cut-off; inactive = mostly below about 40%;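 note: 0% = agonist challenge alone and 100% = reference antagonist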
CHO parental Ca: counter-screen for OX1R antagonists: effect in parental CHO cells; inhibition, % at 5.6 µM; AID 463079; parental CHO-K1, ATP-induced calcium, Fluo-8 fluorescence; 0.63% of 330,000 active;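 active = inhibition above that plate's mean sample inhibition plus 3 SD, cut at about 26% in these data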;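 note: 0% = ATP-challenged DMSO wells and 100% = DMSO wells without ATP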
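material = parental CHO cells | also added = ATP as calcium-mobilizing challenge | dosing = single point at 5.6 µM | detection = intracellular calcium via Fluo-8 no-wash fluorescent dye | read-out = % inhibition | benchmarks = low control ATP plus DMSO, high control DMSO only | repeats = one well per compound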
M1 PAM parental: counter-screen for M1 PAMs: effect in parental CHO-K1 cells | ATP EC20, Fluo-8 calcium fluorescence; 0% at ATP EC20, 100% at ATP max | activation, % at 3 µM | 0.02% of 360,000 active | AID 602247;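 active = activation above the run cutoff, the mean activation of all test compounds plus 3 SD, cut at about 40% in these data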;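 note: peak over basal fluorescence ratio in a 140 s read after ATP addition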
* hit, by the source's call; nt = no result given. Most compounds without a hit are left out; they make up all but 2.9% or so of the library.

SMILES	OX1R antag-1	CHO-K1 Ca antag	M1 ag parental	OX1R antag-2	CHO parental Ca	M1 PAM parental
O=C(O)c1ccc2c3c(cccc13)C(=O)N(c1cccc3ccccc13)C2=O	-10	-14	0	25	-12	15
CC(C)C(=O)Nc1ccc2nn(-c3ccccc3)nc2c1	15	-12	2	63*	3	-12
COc1ccc(N(CC(O)CN2CCOCC2)S(=O)(=O)c2ccc(C)cc2)cc1 (centres undefined)	-26	-10	1	15	-15	8
CN1/C(=C\C(=O)c2cncc(Br)c2)C(C)(C)c2ccccc21	37	24*	1	19	39*	-16
COc1ccccc1N1CCN(C(=O)c2ccc3c(c2)NC(=O)C(CSCc2ccccc2C)N3)CC1 (centres undefined)	-17	nt	nt	7	-18	nt
Cc1ccc(S(=O)(=O)N(C)C[C@@H]2Oc3ccc(NC(=O)Nc4cccc5ccccc45)cc3C(=O)N([C@H](C)CO)C[C@H]2C)cc1	-1	-11	0	2	-10	2
O=C1NC(=S)S/C1=C\C=C\c1ccc([N+](=O)[O-])o1	nt	44*	26*	nt	nt	2
O=C(CN1C(=O)/C(=C/c2ccccc2F)Sc2ccccc21)NCC1CCCO1 (centres undefined)	22	11	3	66*	-20	-15
O=C(COc1ccccc1-c1ccccc1)Nc1ccc(S(=O)(=O)NCc2ccco2)cc1	20	-3	1	47*	-3	16
CC(C)Nc1nc(NCCN2CCNC2=O)c2sccc2n1	nt	-9	0	nt	nt	17
O=C(CN1C(=O)/C(=C\c2ccccc2Cl)Oc2ccccc21)NCc1cccnc1	-16	-5	1	72*	-24	15
Cc1nc(SCc2ccc(Cl)cc2)ncc1C(=O)O	-15	17	21*	17	9	1
O=C(COC(=O)c1ccc([N+](=O)[O-])cc1Cl)NCc1ccco1	-18	-8	0	29	-4	-2
Cc1cccc(OCc2n(CC(=O)OC3CC(C)CCC3C(C)C)c3ccccc3[n+]2C)c1 (centres undefined)	48*	14	9	6	51*	14
CN(C)CCCNc1cc(O)c2ncccc2c1	-1	2	0	45*	-11	2
NC(=O)CSc1nc(-c2ccccc2)nc2ccccc12	-10	-12	2	22	-10	14
O=C(NC1CCCCCCC1)c1cc(COc2ccc3ncccc3c2)on1	nt	29*	11	nt	nt	2
CCCNC(=O)Cn1c(=O)/c(=C/c2ccc(-c3ccc([N+](=O)[O-])cc3)o2)s/c1=C\C(=O)C(C)(C)C	nt	31*	32*	nt	nt	1
O=[N+]([O-])c1ccc(NN=C(Oc2ccccc2)c2ccc([N+](=O)[O-])cc2)cc1	nt	8	1	nt	nt	-2
Nc1c(C(=O)c2ccccc2)sc2nsc(SCCN3CCCC3)c12	-28	10	16*	8	-3	8
O=C(CN1CCc2ccccc21)NCc1ccc2c(c1)OCO2	-11	29*	0	10	-6	-16
CCCC(=O)Nc1ccc(NC(=O)c2ccccc2Cl)nc1	-4	24*	0	10	-8	-7
CN1CCN(c2ccc(C(=O)c3ccc(Br)cc3)cc2[N+](=O)[O-])CC1	-8	7	0	17	-4	-7
O=C(Nc1ccc(Cl)cc1)N1CCC(c2nc(-c3cccs3)no2)CC1	-16	-6	6	18	-20	3
Cc1ccc(S(=O)(=O)N2CCC(C(=O)OCCOc3ccccc3)CC2)cc1C	-19	6	1	15	-5	-4
CCOC(=O)C1CCCN(C(=O)CCCn2nnnc2CN2CCC(C)CC2)C1 (centres undefined)	-11	-12	1	16	-14	2
Cc1ccc(C(=O)Nc2ccccc2N2CCCC2)cc1	-22	0	7	8	-16	22
CCCN(CC(=O)Nc1ccccc1OC)C(=O)c1ccc(COc2ccccc2)o1	-14	-16	6	6	-21	3
COc1ccc(C(CNC(=O)c2ccco2)N2CCCC2)cc1 (centres undefined)	-9	-10	0	0	-17	4
COc1cc(CN2CCNC(=O)C2CC(=O)N(C)CCC2CCOCC2)cc(OC)c1 (centres undefined)	-14	4	0	10	-24	15
